Test results from publication PMC6463402 (Current Radiopharmaceuticals, 2019).
Read-outs that look alike come from different tables or passages of the source. Values belong to the molecule of their own block, whether it stands above or below them.

Experiments:
[1] = cited from earlier work
Aβ = conditions: cited from earlier work
Stability in plasma = format: in vitro ADME, human; conditions: 2 h incubation at 37 °C
Aβ plaques = Aβ plaques (Homo sapiens, UniProt P05067); assay: In vitro binding assays with Aβ plaques; design: species or system 3xTg-AD mice
Aβ plaques, sequence (P05067 672-713): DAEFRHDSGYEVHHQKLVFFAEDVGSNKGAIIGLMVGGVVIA

[2] = Stability in the final formulation; format: physicochemical; conditions: 6 h, room temperature
Procedure, shortened: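 Three samples of the formulated tracer, a filtered ethanol/saline formulation with phosphate and Tween 80, were held at room temperature. Each was analysed at 0, 1, 2, 3, 4, 5 and 6 h by radio-HPLC on C18 with MeCN:H2O 75:25 at 1 mL/min, using UV 215 nm and gamma detectors. Radiochemical purity was taken as the tracer peak area relative to total radioactivity.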

APPSwe/PS1dE9 mice = assay: PET/CT imaging, transgenic mice; format: in vivo; conditions: static PET at 30 min, n=3, no statistical significance
Procedure, shortened: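 Male APPSwe/PS1dE9 transgenic mice (aged 12 months) and male C57BL/6 controls (aged 13 months) under isoflurane received 30-37 MBq i.v. via tail vein. PET/CT images were fused with a brain-template atlas to give regional values. In static images, regional SUV was normalised to brain stem (n=3). Transgenic and control regions were compared by Student's t-test, α=0.05.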

Protein binding assay = format: in vitro ADME; conditions: human plasma, gel filtration
Procedure, shortened: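 Human plasma (1 mL) with 100 μL radiotracer was incubated at 37 °C for 120 min. At 30, 60 and 120 min, 50 μL was applied to pre-spun G-50 size-exclusion spin columns, left 2 min, and centrifuged 2 min at 3300 rpm, 4 °C. Column (free) and eluate (bound) activity were gamma-counted. The blank used 0.1 M phosphate buffer instead of plasma, at 120 min.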

C57BL/6 mice = assay: PET/CT imaging, control healthy mice; format: in vivo; conditions: wild-type mice, i.v.
Procedure, shortened: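 Male C57BL/6 controls (aged 13 months), anaesthetised with 4-5% isoflurane (1-2% maintenance), received 30-37 MBq via lateral tail vein. Dynamic PET ran 120 min, framed 10x2 min, 5x5 min and 5x15 min, with CT at 45 kVp for anatomy. Decay-corrected PET was fused with CT and an MRI mouse brain template holding predefined brain regions of interest.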

[3] = Biodistribution study and non-compartmental pharmacokinetics; format: in vivo, Balb/C mice; conditions: i.v.
Procedure, shortened: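 Thirty healthy male Balb/C mice (10-12 weeks, 28.5±2.0 g) in 6 groups of 5 received 20-40 MBq i.v. via lateral tail vein. Blood was collected and mice were killed at 5, 15, 30, 45, 70 and 180 min. Organs were removed, washed with saline, dried and weighed, and radioactivity was well-counted. Plasma PK parameters came from non-compartmental analysis, reported as mean and standard deviation.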

[4] = Lipophilicity, n-octanol/phosphate buffer partition coefficient; format: physicochemical; conditions: n-octanol/phosphate buffer 0.1 mol/L, pH 7.4; mean of two batches in triplicate
[5] = brain serial sections of 3xTg-AD mice
[6] = plasma of healthy Balb/C male mice, NCA

SMILES: CNc1ccc(/C=C/c2ccc(OCCOCCOCCF)cc2)cc1 [[^18F]Florbetaben, BAY94-9172]
Log P [1]: 2.41 [65]
Kd (Aβ; AD brain homogenates ref 60): 16 nM

stability in fresh human plasma (Stability in plasma): not degraded
Kd (Aβ plaques): 0.16 nM
Bmax (Aβ plaques; [5]): 119.4 nM
fold higher BP than [^11C]PIB (Aβ plaques; [5]): 3 folds
fold higher affinity for Aβ plaques compared with [^11C]PIB (Aβ plaques; [5]): 6 fold
stability (radiochemical purity) of final formulation [2]: did not significantly change
plasma protein binding (PPB) (Protein binding assay): high PPB percentage
time of maximum activity in brain (dynamic PET) (C57BL/6 mice): 2 min
bone uptake ([3]; healthy Balb/C mice): relatively high bone uptake
uptake in kidneys and liver ([3]; healthy Balb/C mice): high uptake values
brain uptake (washout/clearance) ([3]; healthy Balb/C mice, 60 min): 0.11±0.03 %ID/g
T1/2 (plasma) [3, 6]: 37 ± 10 min
Vss [3, 6]: 10.3 ± 2.9 mL
Vss/kg [3, 6]: 0.372 ± 0.11 L/kg
log Poct/PBS [4]: 2.46 ± 0.06
SMILES: COc1ccc2cc(CCC[18F])ccc2c1 [[^18F]Amylovis, 2-(3-[^18F]fluoropropyl)-6-methoxynaphthalene]
uptake in cortex, transgenic vs control healthy mice (SUVr to brain stem) (APPSwe/PS1dE9 mice): slightly incremented uptake

SMILES: CNc1ccc(/C=C/c2ccc(OCCOCCOCCF)nc2)cc1 [[^18F]Florbetapir, AV-45]
Kd (Aβ; AD brain homogenates ref 62): 3.72 nM

SMILES: CNc1ccc(-c2nc3ccc(O)cc3s2)cc1F [[^18F]Flutemetamol, GE-067]
Log P [1]: 1.7 [64]
Kd (Aβ; AD brain homogenates ref 59): 6.7 nM
